Data taken from ChEMBL document CHEMBL2150888, “Conformationally constrained peptides from CD2 to modulate protein-protein interactions between CD2 and CD58” (J Med Chem, 2011).
Blank lines part the entries; values can stand above or below the compound they belong to. *1 amine or outer side, *2 acyl side, *3 side chain or, on linkers, in order; H or OH if unused. Where a SMILES comes first, the peptide text is derived from it. [ ]: non-standard residue; d: D form. X1 = O=C(CCc1cccc2c1oc1c(CCN[*:1])cccc12)[*:2]

Assays:
[1] = molecular target: T1, Lymphocyte function-associated antigen 3/T-cell surface antigen CD2 (Homo sapiens) (UniProt P06729+P19256); experiment: (§1) Inhibition of CD2-CD58 protein-protein interaction assessed as inhibition of cell adhesion between CD58 expressing human Caco2 cells and CD2 expressing human Jurkat cells by BCECF-AM fluorescent dye based fluorimetric assay; parameters: concentration or dose not given beside the values; details: concentration not given here
[2] = Toxicity in human Jurkat cells assessed as cell viability at 200 yuM incubated for 2 hrs by CellTiter-Glo assay; type: cell-based; details: read-out: Activity
Summary of the method: (§2)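 Jurkat suspensions treated in tubes with peptide (diluted in serum-free medium from DMSO stock) for 2 h, washed by centrifugation, then CellTiter-Glo luminescence read on a microplate. Blank-subtracted, with SDS and 1% DMSO controls. Viability relative to cells without peptide; triplicates in two independent runs.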

[3] = Toxicity in human Jurkat cells assessed as cell viability incubated for 2 hrs by CellTiter-Glo assay; type: cell-based; details: read-out: Activity; summary of the method: as §2
[4] = molecular target: T1, Lymphocyte function-associated antigen 3/T-cell surface antigen CD2 (Homo sapiens); experiment: Inhibition of CD2-CD58 protein-protein interaction assessed as inhibition of cell adhesion between CD58 expressing human Caco2 cells and CD2 expressing human Jurkat cells at =< 1 uM by BCECF-AM fluorescent dye based fluorimetric assay
[5] = molecular target: T2, Lymphocyte function-associated antigen 3/T-cell surface antigen CD2 (Homo sapiens, UniProt P06729+P19256); experiment: as §1
T2 sequence (P06729 whole entry): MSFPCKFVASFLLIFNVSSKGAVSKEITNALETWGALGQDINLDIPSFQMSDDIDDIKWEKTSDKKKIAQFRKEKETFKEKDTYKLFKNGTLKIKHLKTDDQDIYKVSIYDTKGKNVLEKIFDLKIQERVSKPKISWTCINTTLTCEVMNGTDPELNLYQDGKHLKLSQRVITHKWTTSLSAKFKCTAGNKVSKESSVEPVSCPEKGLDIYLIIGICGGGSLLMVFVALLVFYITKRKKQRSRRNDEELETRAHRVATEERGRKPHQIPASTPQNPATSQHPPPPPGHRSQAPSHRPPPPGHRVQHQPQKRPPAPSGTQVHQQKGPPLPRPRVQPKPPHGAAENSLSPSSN
T2 sequence (P19256 whole entry): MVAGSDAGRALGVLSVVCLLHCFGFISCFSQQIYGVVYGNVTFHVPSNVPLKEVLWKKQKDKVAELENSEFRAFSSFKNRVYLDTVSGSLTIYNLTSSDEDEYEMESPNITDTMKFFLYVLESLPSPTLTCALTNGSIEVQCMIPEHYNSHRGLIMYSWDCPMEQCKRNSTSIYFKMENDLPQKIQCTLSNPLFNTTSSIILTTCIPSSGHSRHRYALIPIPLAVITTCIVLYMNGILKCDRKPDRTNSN

[6] = Toxicity in human Caco2 cells assessed as cell viability incubated for 2 hrs by CellTiter-Glo assay; type: cell-based; details: Caco-2 cells, read-out: Activity
Summary of the method: (§3)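 Caco-2 cells exposed to peptide (200–0.1 µM, diluted in serum-free medium from DMSO stock) for 2 and 3 h, washed with PBS, then CellTiter-Glo luminescence read. Blank-subtracted, with 0.1% SDS and 1% DMSO controls. Viability relative to cells without peptide; triplicates in two independent runs.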

[7] = Toxicity in human Caco2 cells assessed as cell viability at 200 uM incubated for 2 hrs by CellTiter-Glo assay; type: cell-based; details: Caco-2 cells, read-out: Activity; summary of the method: as §3
T-cell = experiment: Inhibition of T-cell response to type 2 collagen in type 2 collagen primed T cells derived from transgenic mouse expressing functional HLA-DQ8 by [3H]thymidine incorporation assay; type: cell-based
Summary of the method: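 Lymph node cells (draining popliteal, caudal, lumbar) taken 10 days after intradermal tail-base immunization of HLA-DQ8 transgenic mice with 200 µg native chick CII in CFA (1:1). 1 × 10^6 LNC challenged in vitro with CII at 50 µg/mL, with peptide at four concentrations (10–.01 µM); 3H-thymidine (1 µCi/well) pulse for last 18 h; Δcpm = test minus medium control; mean ±S.D., N = 4.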

inhibition [1]: < 20%
Compound: CC[C@H](C)[C@@H]1NC(=O)[C@H](Cc2ccc(O)cc2)NC(=O)[C@H](CC(=O)O)NC(=O)CCc2cccc3c2Oc2c(cccc2-3)CCNC(=O)[C@H](CC(=O)O)NC(=O)[C@H](CC(=O)O)NC(=O)[C@H]([C@@H](C)CC)NC(=O)[C@H](CCCCN)NC(=O)[C@H](CO)NC1=O (cyclo(DD[X1]DYISKI))

inhibition [1]: < 20%
Compound: CC[C@H](C)[C@@H]1NC(=O)[C@H](CCCCN)NC(=O)[C@H](CC(=O)O)NC(=O)[C@H](CC(=O)O)NC(=O)CCc2cccc3c2Oc2c(cccc2-3)CCNC(=O)[C@H](CC(=O)O)NC(=O)[C@H](Cc2ccc(O)cc2)NC1=O (cyclo(DDKIYD[X1]))

Compound: CC[C@H](C)[C@@H]1NC(=O)[C@H](Cc2ccc(O)cc2)NC(=O)[C@H](CC(=O)O)NC(=O)CCc2cccc3c2Oc2c(cccc2-3)CCNC(=O)[C@H](CC(=O)O)NC(=O)[C@H](CC(=O)O)NC(=O)[C@H](CCCCN)NC1=O (cyclo(DD[X1]DYIK))
viability at 2 h, 200 µM [2]: 90%
viability at 2 h [3]: > 95%
inhibition [4]: 80%
IC50 [5]: 11.1 nM
viability at 2 h [6]: > 95%
viability at 2 h, 200 µM [7]: 90%

inhibition [1]: 18%
Compound: H-KGKTDAISVKAI-NH2

inhibition [1]: < 20%
Compound: CC[C@H](C)[C@@H]1NC(=O)[C@H](CCCCN)NC(=O)[C@H](CC(=O)O)NC(=O)[C@H](CC(=O)O)NC(=O)[C@@H]2CCCN2C(=O)[C@H]2CCCN2C(=O)[C@H](CC(=O)O)NC(=O)[C@H](Cc2ccc(O)cc2)NC1=O

inhibition [1]: < 20%
Compound: CC[C@H](C)[C@@H]1NC(=O)[C@H](CC(=O)O)NC(=O)[C@H](CC(=O)O)NC(=O)CCc2cccc3c2Oc2c(cccc2-3)CCNC(=O)[C@H](CC(=O)O)NC(=O)[C@H](Cc2ccc(O)cc2)NC(=O)[C@H]([C@@H](C)CC)NC(=O)[C@H](CO)NC(=O)[C@H](CCCCN)NC1=O (cyclo(DDIKSIYD[X1]))

Compound: CC[C@H](C)[C@@H]1NC(=O)[C@H](CC(=O)O)NC(=O)[C@H](CC(=O)O)NC(=O)[C@@H]2CCCN2C(=O)[C@H]2CCCN2C(=O)[C@H](CC(=O)O)NC(=O)[C@H](Cc2ccc(O)cc2)NC(=O)[C@H]([C@@H](C)CC)NC(=O)[C@H](CO)NC(=O)[C@H](CCCCN)NC1=O
viability at 2 h [3]: > 95%
inhibition (T-cell): Dose-dependent effect
viability at 2 h [6]: > 95%
